{
  "source": "ChEMBL document CHEMBL1128398",
  "about": "“Structure-activity relationship of alpha-galactosylceramides against B16-bearing mice” (1995)",
  "key": {"Mus musculus [1]": {"species": "Mus musculus", "test": "Lymphocyte Proliferation Stimulatory effect on mouse spleen cell at a concentration of 100n g/mL", "type": "functional", "in_short": "(§1)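 BALB/c spleen cells (2 × 10^5 cells/well, no stimulator cells) were cultured in 10% FCS RPMI 1640 with compound at 37 °C in 5% CO2 for 2–3 days. A 6 h [3H]TdR pulse followed, and uptake was counted by liquid scintillation. Run in triplicate.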"}, "Mus musculus [2]": {"species": "Mus musculus", "test": "Lymphocyte Proliferation Stimulatory effect on allogenic MLR at a concentration of 1 ng/mL", "type": "functional", "in_short": "(§2)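 Responders were BALB/c spleen cells and stimulators were C57BL/6 spleen cells pretreated with MMC (50 μg/mL, 30 min). Both were plated at 1 × 10^5 cells in 10% FCS RPMI 1640, with compounds added at plating. Culture was at 37 °C in 5% CO2 for 2–3 days, then a 6 h [3H]TdR pulse with scintillation counting. Run in triplicate.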"}, "Mus musculus [3]": {"species": "Mus musculus", "test": "Lymphocyte Proliferation Stimulatory effect on mouse spleen cell at a concentration of 1 ng/mL", "type": "functional", "in_short": "as §1"}, "Mus musculus [4]": {"species": "Mus musculus", "test": "Lymphocyte Proliferation Stimulatory effect on allogenic MLR at a concentration of 10 ng/mL", "type": "functional", "in_short": "as §2"}, "Mus musculus [5]": {"species": "Mus musculus", "test": "Lymphocyte Proliferation Stimulatory effect on mouse spleen cell at a concentration of 10 ng/mL", "type": "functional", "in_short": "as §1"}, "Mus musculus [6]": {"species": "Mus musculus", "test": "Lymphocyte Proliferation Stimulatory effect on allogenic MLR at a concentration of 100n g/mL", "type": "functional", "in_short": "as §2"}, "B16 [7]": {"test_system": "B16", "test": "Tumor Growth Inhibitory effect (TGIR) on mice subcutaneously inoculated with B16 cells (compound plus MMC)", "type": "functional, Mus musculus", "set-up": "concentration or dose not given beside the values", "in_short": "(§3)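 Groups of six female BDF1 mice received B16 melanoma (1 × 10^6 cells/mouse) s.c. on day 0. AGL analogues were given i.v. at 100 μg/kg on days 1, 5 and 9, and MMC at 5 mg/kg i.p. on day 1; controls were untreated. Tumor volume (length × width × height/2, by callipers) was read on days 8, 12, 16 and 20. TGIR = [1 − mean test volume/mean control volume] × 100, and the maximum value is reported.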"}, "Mus musculus [8]": {"species": "Mus musculus", "test": "Lymphocyte Proliferation Stimulatory effect was tested on mouse spleen cells and evaluated for at 6 h [3H]TdR (tritium-thymidine) pulse and uptake into cells at 10 ng/mL", "type": "functional", "in_short": "as §1"}, "Mus musculus [9]": {"species": "Mus musculus", "test": "Lymphocyte Proliferation Stimulatory effect was tested on mouse spleen cells and evaluated for at 6 h [3H]TdR (tritium-thymidine) pulse and uptake into cells at 100 ng/mL", "type": "functional", "in_short": "as §1"}, "B16 [10]": {"test_system": "B16", "test": "Tumor Growth Inhibitory effect (TGIR) on mice subcutaneously inoculated with B16 cells (chemotherapeutic agent, mitomycin C (MMC))", "type": "functional, Mus musculus", "set-up": "concentration or dose not given beside the values", "in_short": "as §3"}, "Mus musculus [11]": {"species": "Mus musculus", "test": "Lymphocyte Proliferation Stimulatory effect was tested on mouse spleen cells and evaluated for at 6 h [3H]TdR (tritium-thymidine) pulse and uptake into cells at 1 ng/mL", "type": "functional", "in_short": "as §1"}, "B16 [12]": {"test_system": "B16", "test": "Tumor Growth Inhibitory effect (TGIR) on mice subcutaneously inoculated with B16 cells (compound alone (single))", "type": "functional, Mus musculus", "set-up": "concentration or dose not given beside the values", "in_short": "as §3"}},
  "data": [
    {"molecule": "CCCCCCCCCCCCCCCCCCCCCC[C@@H](O)C(=O)N[C@@H](CO[C@H]1O[C@@H](CO)[C@H](O)[C@H](O)[C@@H]1O)[C@H](O)[C@H](O)CCCCCCCCCCCC(C)C", "note": "(stereo in doubt; form 2)", "values": [
      {"measurement": "[3H] TdR uptake", "setting": "Mus musculus [1]", "value": 24264, "unit": "c.p.m."},
      {"measurement": "[3H] TdR uptake", "setting": "Mus musculus [2]", "value": 36022, "unit": "c.p.m."},
      {"measurement": "[3H] TdR uptake", "setting": "Mus musculus [3]", "value": 8230, "unit": "c.p.m."},
      {"measurement": "[3H] TdR uptake", "setting": "Mus musculus [4]", "value": 36713, "unit": "c.p.m."},
      {"measurement": "[3H] TdR uptake", "setting": "Mus musculus [5]", "value": 19985, "unit": "c.p.m."},
      {"measurement": "[3H] TdR uptake", "setting": "Mus musculus [6]", "value": 32240, "unit": "c.p.m."}
    ]},
    {"molecule": "CCCCCCCCCCCCCCCCCC(=O)N[C@@H](CO[C@H]1O[C@@H](CO)[C@H](O)[C@H](O)[C@@H]1O)[C@H](O)CCCCCCCCCCCCCCC", "values": [
      {"measurement": "Control", "setting": "B16 [7]", "value": 80.3, "unit": "%"},
      {"measurement": "Control", "setting": "Mus musculus [8]", "value": 383, "unit": "%"},
      {"measurement": "Control", "setting": "Mus musculus [9]", "value": 645, "unit": "%"},
      {"measurement": "Tumor growth inhibition ratio (max TGIR)", "setting": "B16 [10]", "value": 64.1, "unit": "%"},
      {"measurement": "Control", "setting": "Mus musculus [11]", "value": 155, "unit": "%"},
      {"measurement": "Control", "setting": "B16 [12]", "value": 78.1, "unit": "%"}
    ]},
    {"molecule": "CCCCCCCCCCCCCCCCCCCCCCCC[C@@H](O)C(=O)N[C@@H](CO[C@H]1O[C@@H](CO)[C@H](O)[C@H](O)[C@@H]1O)[C@H](O)[C@H](O)CCCCCCCCCCCCCCCC", "values": [
      {"measurement": "Control", "setting": "B16 [7]", "value": 94.3, "unit": "%"},
      {"measurement": "Control", "setting": "Mus musculus [8]", "value": 482, "unit": "%"},
      {"measurement": "Control", "setting": "Mus musculus [9]", "value": 481, "unit": "%"},
      {"measurement": "Tumor growth inhibition ratio (max TGIR)", "setting": "B16 [10]", "value": 87.3, "unit": "%"},
      {"measurement": "Control", "setting": "Mus musculus [11]", "value": 153, "unit": "%"},
      {"measurement": "Control", "setting": "B16 [12]", "value": 92.8, "unit": "%"}
    ]},
    {"molecule": "CCCCCCCCCCCCCCCCCCCCCC[C@@H](O)C(=O)N[C@@H](CO[C@H]1O[C@@H](CO)[C@H](O)[C@H](O)[C@@H]1O)[C@H](O)[C@H](O)CCCCCCCCCCC", "values": [
      {"measurement": "Control", "setting": "B16 [7]", "value": 77.4, "unit": "%"},
      {"measurement": "Control", "setting": "Mus musculus [8]", "value": 676, "unit": "%"},
      {"measurement": "Control", "setting": "Mus musculus [9]", "value": 838, "unit": "%"},
      {"measurement": "Tumor growth inhibition ratio (max TGIR)", "setting": "B16 [10]", "value": 46.5, "unit": "%"},
      {"measurement": "Control", "setting": "Mus musculus [11]", "value": 330, "unit": "%"},
      {"measurement": "Control", "setting": "B16 [12]", "value": 94.1, "unit": "%"}
    ]},
    {"molecule": "CCCCCCCCCCCCCCCCCCCC(=O)N[C@@H](CO[C@H]1O[C@@H](CO)[C@H](O)[C@H](O)[C@@H]1O)[C@H](O)CCCCCCCCCCCCCCC", "values": [
      {"measurement": "Control", "setting": "B16 [7]", "value": 90.4, "unit": "%"},
      {"measurement": "Control", "setting": "Mus musculus [8]", "value": 791, "unit": "%"},
      {"measurement": "Control", "setting": "Mus musculus [9]", "value": 1009, "unit": "%"},
      {"measurement": "Tumor growth inhibition ratio (max TGIR)", "setting": "B16 [10]", "value": 39.4, "unit": "%"},
      {"measurement": "Control", "setting": "Mus musculus [11]", "value": 177, "unit": "%"},
      {"measurement": "Control", "setting": "B16 [12]", "value": 53.1, "unit": "%"}
    ]},
    {"molecule": "CCCCCCCCCCCCCCCCCCCCCCCC(=O)N[C@@H](CO[C@H]1O[C@@H](CO)[C@H](O)[C@H](O)[C@@H]1O)[C@H](O)CCCCCCCCCCCCCCC", "values": [
      {"measurement": "Control", "setting": "B16 [7]", "value": 99.1, "unit": "%"},
      {"measurement": "Control", "setting": "Mus musculus [8]", "value": 1432, "unit": "%"},
      {"measurement": "Control", "setting": "Mus musculus [9]", "value": 1494, "unit": "%"},
      {"measurement": "Tumor growth inhibition ratio (max TGIR)", "setting": "B16 [10]", "value": 64, "unit": "%"},
      {"measurement": "Control", "setting": "Mus musculus [11]", "value": 1115, "unit": "%"},
      {"measurement": "Control", "setting": "B16 [12]", "value": 68.9, "unit": "%"}
    ]},
    {"molecule": "CCCCCCCCCCCCCCCCCCCCCCCC[C@@H](O)C(=O)N[C@@H](CO[C@H]1O[C@@H](CO)[C@H](O)[C@H](O)[C@@H]1O)[C@H](O)[C@H](O)CCCCCCCCCCCCCCC", "values": [
      {"measurement": "Control", "setting": "B16 [7]", "value": 97.1, "unit": "%"},
      {"measurement": "Control", "setting": "Mus musculus [8]", "value": 488, "unit": "%"},
      {"measurement": "Control", "setting": "Mus musculus [9]", "value": 673, "unit": "%"},
      {"measurement": "Tumor growth inhibition ratio (max TGIR)", "setting": "B16 [10]", "value": 87.3, "unit": "%"},
      {"measurement": "Control", "setting": "Mus musculus [11]", "value": 221, "unit": "%"},
      {"measurement": "Control", "setting": "B16 [12]", "value": 72.3, "unit": "%"}
    ]},
    {"molecule": "CCCCCCCCCCCCCCCCCCCCCC[C@@H](O)C(=O)N[C@@H](CO[C@H]1O[C@@H](CO)[C@H](O)[C@H](O)[C@@H]1O)[C@H](O)[C@H](O)CCCCCCCCCCCC(C)C", "note": "(stereo in doubt; form 1)", "values": [
      {"measurement": "[3H] TdR uptake", "setting": "Mus musculus [1]", "value": 23968, "unit": "c.p.m."},
      {"measurement": "[3H] TdR uptake", "setting": "Mus musculus [2]", "value": 29143, "unit": "c.p.m."},
      {"measurement": "Control", "setting": "B16 [7]", "value": 94.6, "unit": "%"},
      {"measurement": "[3H] TdR uptake", "setting": "Mus musculus [3]", "value": 7935, "unit": "c.p.m."},
      {"measurement": "[3H] TdR uptake", "setting": "Mus musculus [4]", "value": 38668, "unit": "c.p.m."},
      {"measurement": "Control", "setting": "Mus musculus [8]", "value": 524, "unit": "%"},
      {"measurement": "Control", "setting": "Mus musculus [9]", "value": 879, "unit": "%"},
      {"measurement": "Tumor growth inhibition ratio (max TGIR)", "setting": "B16 [10]", "value": 61.5, "unit": "%"},
      {"measurement": "[3H] TdR uptake", "setting": "Mus musculus [5]", "value": 20746, "unit": "c.p.m."},
      {"measurement": "Control", "setting": "Mus musculus [11]", "value": 282, "unit": "%"},
      {"measurement": "[3H] TdR uptake", "setting": "Mus musculus [6]", "value": 31219, "unit": "c.p.m."},
      {"measurement": "Control", "setting": "B16 [12]", "value": 86.8, "unit": "%"}
    ]},
    {"molecule": "CCCCCCCCCCCCCCCCCCCCCCCC(=O)N[C@@H](CO[C@H]1O[C@@H](CO)[C@H](O)[C@H](O)[C@@H]1O)[C@H](O)[C@H](O)CCCCCCCCCCCCCC", "values": [
      {"measurement": "Control", "setting": "B16 [7]", "value": 90.8, "unit": "%"},
      {"measurement": "Control", "setting": "Mus musculus [8]", "value": 642, "unit": "%"},
      {"measurement": "Control", "setting": "Mus musculus [9]", "value": 790, "unit": "%"},
      {"measurement": "Tumor growth inhibition ratio (max TGIR)", "setting": "B16 [10]", "value": 64.8, "unit": "%"},
      {"measurement": "Control", "setting": "Mus musculus [11]", "value": 198, "unit": "%"},
      {"measurement": "Control", "setting": "B16 [12]", "value": 65, "unit": "%"}
    ]}
  ]
}
